Experimental data reported in ChEMBL document CHEMBL1138065, “Novel selective inhibitors of neutral endopeptidase for the treatment of female sexual arousal disorder. Synthesis and activity of functionalized glutaramides” (J Med Chem, 2006).

Tests used:
[1] = target: T1, Endothelin-converting enzyme 1 (Homo sapiens, UniProt P42892); assay: Inhibition of human ECE1
T1 sequence (P42892 whole entry): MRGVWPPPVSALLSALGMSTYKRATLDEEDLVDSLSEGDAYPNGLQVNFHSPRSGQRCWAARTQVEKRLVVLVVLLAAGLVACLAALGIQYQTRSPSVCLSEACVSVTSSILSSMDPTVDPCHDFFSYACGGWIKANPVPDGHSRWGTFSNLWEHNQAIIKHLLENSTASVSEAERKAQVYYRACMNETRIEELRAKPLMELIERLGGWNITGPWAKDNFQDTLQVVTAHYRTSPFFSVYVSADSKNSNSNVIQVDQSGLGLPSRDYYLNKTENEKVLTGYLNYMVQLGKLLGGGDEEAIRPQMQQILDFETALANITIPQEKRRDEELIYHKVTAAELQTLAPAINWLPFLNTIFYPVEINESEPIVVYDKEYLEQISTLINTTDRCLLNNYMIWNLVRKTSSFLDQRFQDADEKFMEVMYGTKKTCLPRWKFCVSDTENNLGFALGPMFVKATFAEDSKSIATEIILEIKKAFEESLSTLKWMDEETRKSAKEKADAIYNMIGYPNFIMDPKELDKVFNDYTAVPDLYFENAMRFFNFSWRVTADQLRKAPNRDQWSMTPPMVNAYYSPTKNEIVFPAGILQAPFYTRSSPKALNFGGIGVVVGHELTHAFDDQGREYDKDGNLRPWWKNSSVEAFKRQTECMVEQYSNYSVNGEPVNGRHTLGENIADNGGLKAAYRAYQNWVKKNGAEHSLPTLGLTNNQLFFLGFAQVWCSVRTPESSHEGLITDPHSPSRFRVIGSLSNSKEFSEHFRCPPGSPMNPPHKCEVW
Procedure, shortened: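 Enzyme: recombinant human ECE-1 extracellular domain (aa 73-753), taken from the media of transiently transfected CHO cells. Assay in 100 mM HEPES-KOH pH 7.0/1% DMSO with 1 µM big ET-1, 1 h at 37 °C. Stopped with an equal volume of 10 mM EDTA. ET-1 formed was read by ELISA, with enzyme diluted to give OD ≈1.0. Inhibitors were tested at a range of concentrations as % inhibition.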

[2] = Apparent permeability from basolateral to apical side of the Caco-2 cell membrane at pH 7.4 at 25 uM; format: ADME, cell-based; conditions: human, Caco-2, pH 7.4
Rattus norvegicus [3] = assay: Volume of distribution in male rat at 1 mg/kg, iv and po; format: ADME, organism-based; parameters: dose 1 mg/kg, route oral; conditions: in vivo
Procedure, shortened: (§1)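 Jugular-vein-cannulated rats got 1 mg/kg iv (tail vein) or po (gavage). Blood (0.2 mL) was drawn via the catheter into heparin tubes up to 24 h post-dose. Plasma was acidified with phosphoric acid and frozen, then extracted on C18 cartridges. Samples were quantified by LC-MS-MS with positive-ion MRM. Values are mean ± SD of three animals.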

[4] = Stability in human liver microsome at 1 uM in presence of 0.5 uM CYP; format: ADME; conditions: liver microsomes, read-out: Stability
Procedure, shortened: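 Substrate disappearance in human liver microsomes, 1 µM compound, 0.5 µM CYP.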

[5] = Apparent permeability from apical to basolateral side of the Caco-2 cell membrane at pH 7.4 at 25 uM; format: ADME, cell-based; conditions: human, Caco-2, pH 7.4
[6] = Cmax in male rat at 1 mg/kg, iv and po; format: ADME, organism-based; parameters: dose 1 mg/kg, route oral; conditions: in vivo; procedure, shortened: as §1
[7] = Half life in male rat at 1 mg/kg, iv and po; format: ADME, organism-based; parameters: dose 1 mg/kg, route oral; conditions: in vivo; procedure, shortened: as §1
[8] = Oral bioavailability in male rat at 1 mg/kg, iv and po; format: ADME, organism-based; conditions: in vivo; procedure, shortened: as §1
[9] = Stability in rat liver microsome; format: ADME; conditions: liver microsomes, read-out: Stability
[10] = Tmax in male rat at 1 mg/kg, iv and po; format: ADME, organism-based; parameters: dose 1 mg/kg, route oral; conditions: in vivo; procedure, shortened: as §1
[11] = Percent of unbound ligand in male rat at 1 mg/kg, iv and po; format: ADME, organism-based; parameters: dose 1 mg/kg, route oral; conditions: in vivo
Procedure, shortened: (§2)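 Fraction unbound in rat plasma was measured at 1 µg/mL by equilibrium dialysis against isotonic Krebs-Ringer bicarbonate buffer, pH 7.4.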

[12] = Percent of unbound ligand in female rat at 1 mg/kg, iv and po; format: ADME, organism-based; parameters: dose 1 mg/kg, route oral; conditions: in vivo; procedure, shortened: as §2
[13] = Oral bioavailability in female rat at 1 mg/kg, iv and po; format: ADME, organism-based; conditions: in vivo; procedure, shortened: as §1
Rattus norvegicus [14] = assay: Volume of distribution in female rat at 1 mg/kg, iv and po; format: ADME, organism-based; parameters: dose 1 mg/kg, route oral; conditions: in vivo; procedure, shortened: as §1
Neprilysin [15] = target: T2, Neprilysin (Oryctolagus cuniculus, UniProt P08049); assay: Inhibition of rabbit NEP
T2 sequence (P08049 whole entry): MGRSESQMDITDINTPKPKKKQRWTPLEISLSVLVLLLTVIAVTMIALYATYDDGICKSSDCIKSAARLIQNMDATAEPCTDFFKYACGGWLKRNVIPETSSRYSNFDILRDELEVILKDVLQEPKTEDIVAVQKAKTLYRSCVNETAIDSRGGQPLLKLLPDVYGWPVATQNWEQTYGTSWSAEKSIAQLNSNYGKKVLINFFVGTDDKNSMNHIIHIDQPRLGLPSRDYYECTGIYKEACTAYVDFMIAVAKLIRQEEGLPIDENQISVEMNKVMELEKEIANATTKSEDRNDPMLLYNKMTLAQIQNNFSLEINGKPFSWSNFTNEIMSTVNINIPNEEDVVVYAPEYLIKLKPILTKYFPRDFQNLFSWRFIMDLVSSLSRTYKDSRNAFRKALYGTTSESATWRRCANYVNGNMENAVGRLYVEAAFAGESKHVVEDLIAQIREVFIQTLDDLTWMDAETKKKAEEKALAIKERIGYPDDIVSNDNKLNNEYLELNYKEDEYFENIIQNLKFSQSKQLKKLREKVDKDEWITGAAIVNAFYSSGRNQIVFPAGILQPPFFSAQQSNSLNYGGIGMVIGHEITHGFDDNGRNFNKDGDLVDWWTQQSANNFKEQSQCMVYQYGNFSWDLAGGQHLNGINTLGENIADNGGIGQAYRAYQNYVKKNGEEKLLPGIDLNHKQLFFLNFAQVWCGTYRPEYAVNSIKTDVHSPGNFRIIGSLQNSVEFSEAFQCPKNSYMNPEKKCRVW
Procedure, shortened: (§3)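 Fluorogenic substrate o-aminobenzoyl-D-Arg-Arg-Leu-ethylenediamine-2,4-dinitrophenyl in 50 mM Tris·Cl pH 7.4 (inhibitor dilutions with 4% DMSO). Enzyme was diluted to ≤10% conversion; incubation 1 h at 37 °C, stopped with phosphoramidon. 10-point half-log dilution series, duplicate points.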

[16] = Cmax in female rat at 1 mg/kg, iv and po; format: ADME, organism-based; parameters: dose 1 mg/kg, route oral; conditions: in vivo; procedure, shortened: as §1
[17] = Tmax in female rat at 1 mg/kg, iv and po; format: ADME, organism-based; parameters: dose 1 mg/kg, route oral; conditions: in vivo; procedure, shortened: as §1
[18] = Half life in female rat at 1 mg/kg, iv and po; format: ADME, organism-based; parameters: dose 1 mg/kg, route oral; conditions: in vivo; procedure, shortened: as §1
Neprilysin [19] = target: T3, Neprilysin (Rattus norvegicus, UniProt P07861); assay: Inhibition of rat NEP; procedure, shortened: as §3
T3 sequence (P07861 whole entry): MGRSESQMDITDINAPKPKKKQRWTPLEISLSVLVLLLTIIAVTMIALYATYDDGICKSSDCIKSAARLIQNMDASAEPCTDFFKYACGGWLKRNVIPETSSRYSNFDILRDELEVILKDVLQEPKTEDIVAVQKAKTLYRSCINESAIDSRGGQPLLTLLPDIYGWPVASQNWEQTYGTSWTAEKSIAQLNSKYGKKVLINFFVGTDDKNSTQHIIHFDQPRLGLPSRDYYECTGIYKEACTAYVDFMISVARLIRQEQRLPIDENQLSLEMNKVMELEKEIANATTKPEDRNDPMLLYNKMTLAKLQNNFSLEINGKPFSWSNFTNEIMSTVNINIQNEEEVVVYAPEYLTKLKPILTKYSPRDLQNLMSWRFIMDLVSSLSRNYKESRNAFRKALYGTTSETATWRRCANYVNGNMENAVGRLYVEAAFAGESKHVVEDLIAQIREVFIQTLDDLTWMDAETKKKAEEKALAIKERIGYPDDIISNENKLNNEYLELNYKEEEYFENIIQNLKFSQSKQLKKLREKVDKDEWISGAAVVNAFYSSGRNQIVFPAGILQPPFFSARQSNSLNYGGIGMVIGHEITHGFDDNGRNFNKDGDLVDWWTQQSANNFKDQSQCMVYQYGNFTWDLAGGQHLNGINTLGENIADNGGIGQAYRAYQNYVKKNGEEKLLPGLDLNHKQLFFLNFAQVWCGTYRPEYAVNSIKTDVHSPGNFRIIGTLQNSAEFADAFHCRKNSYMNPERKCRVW

[20] = Lipophilicity, LogD at pH 7.4; format: physicochemical; conditions: buffer
Procedure, shortened: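 Partition measured between 1-octanol and water at pH 7.4.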

SMILES	IC50 [1] [µM]	Papp B→A at 25 µM [2] [×10⁻⁶ cm/s]	Vdss (Rattus norvegicus [3]) [L/kg]	half-life at 1 µM [4] [h]	Papp A→B at 25 µM [5] [×10⁻⁶ cm/s]	Cmax [6] [ng/mL]	half-life [7] [h]	bioavailability [8] [%]	Tmax [10] [h]	logD [20]	also measured
CCC[C@@H](CC1(C(=O)NC2(CO)Cc3ccccc3C2)CCCC1)C(=O)O	> 3	–	–	–	–	–	–	–	–	–	–
CCC[C@@H](CC1(C(=O)Nc2nnc(CC)s2)CCCC1)C(=O)O	> 3	–	–	–	–	–	–	–	–	–	–
CCC[C@H](CC1(C(=O)NC2(CO)Cc3ccccc3C2)CCCC1)C(=O)O	> 3	10	4.7	1.03	6	233	1.5	144	0.25	–	half-life [9]: > 2 h; Fu [11]: 24.3%
CCC[C@H](CC1(C(=O)Nc2nnc(C)s2)CCCC1)C(=O)O	> 3	2	–	> 2	< 1	–	–	–	–	–	–
CCC[C@H](CC1(C(=O)Nc2nnc(CC)s2)CCCC1)C(=O)O	> 3	14	0.4	> 2	9	1180	1.7	103	1	–	Fu [12]: 13%; bioavailability [13]: 131%; Vdss (Rattus norvegicus [14]): 0.9 L/kg; IC50 (Neprilysin [15]): 0.0102 µM; Cmax [16]: 1460 ng/mL; Tmax [17]: 1 h; half-life [18]: 2.1 h; half-life [9]: > 2 h; Fu [11]: 10.6%; IC50 (Neprilysin [19]): 0.0143 µM
CCCC(CC1(C(=O)Nc2nnc(C)s2)CCCC1)C(=O)O (racemic)	–	–	–	–	–	–	–	–	–	0.1	–
CCCC(CC1(C(=O)Nc2nnc(CC)s2)CCCC1)C(=O)O (racemic)	–	–	–	–	–	–	–	–	–	0.5	–
CCCC(CC1(C(=O)NC2(CO)Cc3ccccc3C2)CCCC1)C(=O)O (racemic)	–	–	3.9	–	–	311	2	108	0.25	1.1	–
